Published values from different studies.
Lines come from different studies, so protocols differ.
Target: Interferon-induced, double-stranded RNA-activated protein kinase (EIF2AK2, Homo sapiens, UniProt P19525)

| Compound | read-out | technique | concentration | remaining binding |
| --- | --- | --- | --- | --- |
| O=C(O)[C@H]1[C@H](Cn2nnc3ccccc3c2=O)CC[C@@H]1C(=O)c1ccc(OCCC2CCOCC2)cc1 | cell-free assay | competition with immobilised ligand | 1 µM | 91% |
| O=C(c1ccc(Nc2ncc(Cl)c(-c3ccc(Cl)s3)n2)cc1)N1CCC(N2CCCC2)CC1 | binding | competition with immobilised ligand | 1 µM | 14% |
| CN(c1nccc(-c2cnn3ncccc23)n1)C1CC1 | binding | – | 1 µM | 100% |
| CCOC(=O)c1cc2cc(-c3cc(C(=O)NCc4ccc(C(=O)O)cc4)nn3C)ccc2[nH]1 | cell-free assay | competition with immobilised ligand | 0.1 µM | 100% |
| COc1cnc(Nc2cccc(S(N)(=O)=O)c2)nc1N1CCN(c2ccccc2)CC1 | binding | competition with immobilised ligand | 1 µM | 97% |
| COc1ncc2cc3ccccc3nc2c1C#N | cell-free assay | competition with immobilised ligand | 5 µM | 100% |
| CC(=O)N1CCC(c2ccc(C(=O)NC(=N)N)cc2C(F)(F)F)CC1 | cell-free assay | competition with immobilised ligand | 1 µM | 100% |
| C[C@@H]1CCN(c2nccc(-c3cnn4ncccc34)n2)C1 | binding | – | 1 µM | 83% |
| c1cncc(-c2cccc(Nc3nccc(NC4CCCCC4)n3)c2)c1 | binding | competition with immobilised ligand | 10 µM | 100% |
| CN1CCN(c2cnc3c(C4CCN(C(=O)c5ccc(OC(F)(F)F)cc5N)CC4)ncnc3c2)CC1 | cell-free assay | competition with immobilised ligand | 1 µM | 85% |
| CN(C)c1nccc(-c2cnn3ncccc23)n1 | binding | – | 1 µM | 100% |
| O=C(NCC1CCOCC1)c1n[nH]cc1NC(=O)c1c(F)cccc1F | binding | competition with immobilised ligand | 1 µM | 100% |
| CCN1CCN(Cc2ccc(C(=O)Nc3ccc(C)c(Oc4ccc5c(c4)CC(=O)N5)c3)cc2C(F)(F)F)CC1 | binding | competition with immobilised ligand | 1 µM | 96% |
| c1cnn2ncc(-c3ccnc(N4CCC45COC5)n3)c2c1 | binding | – | 1 µM | 100% |
| CCS(=O)(=O)c1cc2cc(C[C@](O)(CC(C)(C)c3ccc(F)cc3C(N)=O)C(F)(F)F)[nH]c2cn1 | cell-free assay | competition with immobilised ligand | 1 µM | 52% |
| N[C@@H]1CCN(c2nccc(-c3cnn4ncccc34)n2)C1 | binding | – | 1 µM | 100% |
| O=C(NCCCN1CCOCC1)c1ccc(Nc2nccc(-c3cc4ccccc4s3)n2)cc1 | binding | competition with immobilised ligand | 1 µM | 64% |
| F[C@@H]1CCN(c2nccc(-c3cnn4ncccc34)n2)C1 | binding | – | 1 µM | 100% |
| O=c1nc(-c2ccccn2)sc2ccccc12 | binding | competition with immobilised ligand | 1 µM | 100% |
| O=C(NCCCN1CCOCC1)c1ccc(Nc2ncc(Cl)c(-c3ccc(Cl)s3)n2)cc1 | binding | competition with immobilised ligand | 1 µM | 58% |
